Reference: ChEMBL document CHEMBL4765459, “Synthesis and bioactivity of phenyl substituted furan and oxazole carboxylic acid derivatives as potential PDE4 inhibitors” (Eur J Med Chem, 2020)

Columns and labels:
[1] = biological target: T1, 3',5'-cyclic-AMP phosphodiesterase 4B (Homo sapiens, UniProt Q07343); assay: Inhibition of PDE4B in human PBMC assessed as reduction in LPS-induced TNFalpha release preincubated for 30 mins followed by LPS stimulation and measured after 18 hrs by TR-FRET assay
How it was run: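 Human PBMCs from buffy coats, blood first diluted 1:1 with saline, isolated on Lymphoprep. Compound pre-incubation 30 min, then LPS stimulation for 18 h. IC50 reported.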

Mus musculus = assay: Antiinflammatory activity in LPS induced Swiss albino mouse model of sepsis assessed as inhibition of TNFalpha production at 10 mg/kg, po preincubated for 30 mins followed by LPS stimulation and measured after 90 mins by ELISA relative to control; type: functional; details: 2 h, time 120 min
How it was run: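 Female Swiss albino mice, weight-matched, n = 6 per group, fasted 20 h with water available. Oral dosing in 0.5% Tween 80 / 0.25% sodium carboxymethylcellulose, with vehicle-only controls. 500 µg E. coli LPS (B4) in phosphate buffer given i.p. 30 min later. Retro-orbital bleed 90 min after LPS. Serum spun 4000 rpm for 20 min, held at 4 °C overnight, then TNF-α measured by mouse ELISA kit.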

Rattus norvegicus = assay: Antiinflammatory activity in LPS induced Sprague-Dawley rat model of asthma and COPD assessed as inhibition of neutrophilia at 10 mg/kg, po preincubated for 30 mins followed by LPS stimulation and measured after 6 hrs relative to control; type: functional; details: time 6.5 hrs
How it was run: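 Male Sprague Dawley rats, acclimatized one week and randomized by body weight, n = 6 per group. Compound given orally, suspended in 0.25% sodium carboxymethylcellulose, half an hour before LPS exposure. Bronchoalveolar lavage done 6 h after LPS. Total cell count and differential leukocyte count compared with control.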

Homo sapiens = organism: Homo sapiens; assay: Selectivity ratio of IC50 for inhibition of human U937 cells derived PDE4D to inhibition of human U937 cells derived PDE4B
[2] = biological target: T1, 3',5'-cyclic-AMP phosphodiesterase 4B; assay: Inhibition of human U-937 cells derived PDE4B using [3H] cAMP as substrate measured after 30 mins
How it was run: (§1)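 Enzyme from human monocyte-derived U937 cells, stored at −20 °C and diluted in triple-distilled water containing BSA. Substrate was [3H]cAMP (300,000 dpm/assay) in 100 mmol/L Tris-HCl pH 8.0 with 5 mmol/L EGTA. Compound added in DMSO. Incubation 30 min at 30 °C. Duplicates run at several compound concentrations.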

[3] = biological target: 3',5'-cyclic-AMP phosphodiesterase 4D (Homo sapiens, UniProt Q08499); assay: Inhibition of human U-937 cells derived PDE4D using [3H] cAMP as substrate measured after 30 mins; how it was run: as §1
3',5'-cyclic-AMP phosphodiesterase 4D, sequence (Q08499 whole entry): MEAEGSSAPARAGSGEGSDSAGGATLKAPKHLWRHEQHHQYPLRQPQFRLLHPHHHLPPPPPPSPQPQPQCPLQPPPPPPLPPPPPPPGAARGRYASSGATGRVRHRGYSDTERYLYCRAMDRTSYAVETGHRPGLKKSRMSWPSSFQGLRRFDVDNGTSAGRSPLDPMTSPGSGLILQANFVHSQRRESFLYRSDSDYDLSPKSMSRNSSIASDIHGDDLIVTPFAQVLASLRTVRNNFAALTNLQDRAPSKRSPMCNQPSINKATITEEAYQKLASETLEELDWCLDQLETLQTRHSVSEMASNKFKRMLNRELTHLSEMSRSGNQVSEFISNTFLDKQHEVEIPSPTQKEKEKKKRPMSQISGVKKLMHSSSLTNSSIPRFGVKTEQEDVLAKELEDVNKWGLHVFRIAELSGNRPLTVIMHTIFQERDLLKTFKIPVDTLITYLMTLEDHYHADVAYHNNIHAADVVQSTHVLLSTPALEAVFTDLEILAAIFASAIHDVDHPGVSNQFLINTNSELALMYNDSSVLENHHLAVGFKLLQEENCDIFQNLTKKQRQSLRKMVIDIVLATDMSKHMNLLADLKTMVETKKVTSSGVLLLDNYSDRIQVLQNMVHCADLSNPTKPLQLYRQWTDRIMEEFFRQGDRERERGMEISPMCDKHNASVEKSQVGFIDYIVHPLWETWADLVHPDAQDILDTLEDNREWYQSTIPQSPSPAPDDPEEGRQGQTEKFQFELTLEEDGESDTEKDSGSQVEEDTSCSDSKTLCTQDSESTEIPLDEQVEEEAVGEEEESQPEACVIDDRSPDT

T1 sequence (Q07343 whole entry): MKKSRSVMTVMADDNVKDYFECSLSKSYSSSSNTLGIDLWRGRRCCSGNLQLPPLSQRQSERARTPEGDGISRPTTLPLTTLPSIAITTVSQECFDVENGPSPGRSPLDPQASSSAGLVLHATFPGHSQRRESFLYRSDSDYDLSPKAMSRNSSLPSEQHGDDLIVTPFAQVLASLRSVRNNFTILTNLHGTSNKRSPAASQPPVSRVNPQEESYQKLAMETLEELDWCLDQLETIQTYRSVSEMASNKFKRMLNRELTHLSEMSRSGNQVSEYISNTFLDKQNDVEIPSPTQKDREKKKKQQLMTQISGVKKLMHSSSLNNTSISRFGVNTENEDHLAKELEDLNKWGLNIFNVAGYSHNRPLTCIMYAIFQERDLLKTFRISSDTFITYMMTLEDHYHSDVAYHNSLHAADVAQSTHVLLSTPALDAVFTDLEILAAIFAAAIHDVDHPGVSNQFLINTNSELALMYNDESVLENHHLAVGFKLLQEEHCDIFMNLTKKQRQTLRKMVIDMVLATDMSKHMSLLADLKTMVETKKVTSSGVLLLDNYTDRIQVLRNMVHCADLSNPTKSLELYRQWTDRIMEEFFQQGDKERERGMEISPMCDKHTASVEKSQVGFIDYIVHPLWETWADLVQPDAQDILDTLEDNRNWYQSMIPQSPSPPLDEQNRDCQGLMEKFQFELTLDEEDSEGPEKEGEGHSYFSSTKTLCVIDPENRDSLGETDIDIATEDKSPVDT

Row | SMILES | IC50 [1] [µM] | inhibition in vivo at 10 mg/kg (Mus musculus) [%] | inhibition in vivo at 10 mg/kg (Rattus norvegicus) [%] | Ratio IC50 (Homo sapiens) | IC50 [2] [µM] | IC50 [3] [µM]
1 | COc1ccc(-c2ccc(C(=O)N3CCS/C3=N/C#N)o2)cc1 | 15.3 | 40.5 | 33.8 | 6.68 | 2.8 | 18.7
2 | COc1ccc(C2CNC(=O)C2)cc1OC1CCCC1 (stereo not drawn) [ROLIPRAM] |  | 45.3 | 36.8 |  |  | 
3 | COc1ccc(-c2ccc(CN3CCS/C3=N/C#N)o2)cc1 | 36.8 | 31.2 | 28.7 | 3.42 | 9.6 | 32.8
4 | Cc1ccc(-c2ccc(CN3CCS/C3=N/C#N)o2)cc1 | 53.9 |  |  | 6.04 | 20.1 | 121
5 | N#C/N=C1/SCCN1C(=O)c1ccc(-c2c(F)cccc2F)o1 | 60.1 |  |  | 4.01 | 22.1 | 88.6
6 | N#C/N=C1/SCCN1C(=O)c1coc(-c2cccc(F)c2)n1 | 64.3 |  |  |  | 27.6 | 
7 | N#C/N=C1/SCCN1C(=O)c1coc(-c2c(F)cccc2F)n1 | 49.3 |  |  | 6.06 | 16.3 | 98.7
8 | N#C/N=C1/SCCN1Cc1ccc(-c2ccc(Cl)cc2)o1 | 44.2 |  |  | 3.71 | 15.7 | 58.3
9 | N#C/N=C1/SCCN1C(=O)c1coc(-c2ccc(Cl)cc2)n1 | 27.2 |  |  | 7.44 | 3.6 | 26.8
10 | N#C/N=C1/SCCN1Cc1ccc(-c2ccccc2F)o1 | 121 |  |  |  | 85.6 | 
11 | N#C/N=C1/SCCN1C(=O)c1ccc(-c2ccccc2)o1 | 170 |  |  |  | 111 | 
12 | N#C/N=C1/SCCN1C(=O)c1coc(-c2cccc(Cl)c2)n1 | 62.5 |  |  | 5.66 | 18.1 | 102
13 | N#C/N=C1/SCCN1C(=O)c1ccc(-c2ccc(Br)cc2)o1 | 139 |  |  |  | 49.6 | 
14 | N#C/N=C1/SCCN1Cc1ccc(-c2ccccc2Cl)o1 | 149 |  |  |  | 102 | 
15 | N#C/N=C1/SCCN1C(=O)c1ccc(-c2cccc(F)c2)o1 | 72.6 |  |  |  | 37.8 | 
16 | Cc1ccc(-c2ccc(C(=O)N3CCS/C3=N/C#N)o2)cc1 | 41.3 |  |  | 4.34 | 12.5 | 54.3
17 | COc1ccc(-c2nc(C(=O)N3CCS/C3=N/C#N)co2)cc1 | 11.8 | 52.6 | 42.1 | 11.2 | 1.4 | 15.7

Row | SMILES | IC50 [1] [µM] | inhibition in vivo at 10 mg/kg (Mus musculus) [%] | inhibition in vivo at 10 mg/kg (Rattus norvegicus) [%] | Ratio IC50 (Homo sapiens) | IC50 [2] [µM] | IC50 [3] [µM]
18 | N#C/N=C1/SCCN1C(=O)c1ccc(-c2ccccc2Cl)o1 | 123 |  |  |  | 62.8 | 
19 | N#C/N=C1/SCCN1C(=O)c1coc(-c2ccc(F)cc2)n1 | 22.1 |  |  | 6.75 | 6.8 | 45.9
20 | N#C/N=C1/SCCN1C(=O)c1coc(-c2ccc(Br)cc2)n1 | 131 |  |  |  | 46.7 | 
21 | Cc1ccc(-c2nc(C(=O)N3CCS/C3=N/C#N)co2)cc1 | 35.2 |  |  | 7.27 | 9.2 | 66.9
22 | N#C/N=C1/SCCN1Cc1ccc(-c2ccc(F)cc2)o1 | 45.8 |  |  | 5.85 | 18.9 | 111
23 | N#C/N=C1/SCCN1C(=O)c1ccc(-c2ccccc2F)o1 | 110 |  |  |  | 62.4 | 
24 | N#C/N=C1/SCCN1C(=O)c1ccc(-c2cccc(Cl)c2)o1 | 74.3 |  |  | 3.39 | 29.4 | 99.8
25 | N#C/N=C1/SCCN1C(=O)c1coc(-c2ccccc2Cl)n1 | 101 |  |  |  | 40.3 | 
26 | N#C/N=C1/SCCN1C(=O)c1ccc(-c2ccc(Cl)cc2)o1 | 35.6 |  |  | 4 | 6.6 | 26.4
27 | N#C/N=C1/SCCN1C(=O)c1coc(-c2ccccc2)n1 | 142 |  |  |  | 71.2 | 
28 | N#C/N=C1/SCCN1Cc1ccc(-c2ccc(Br)cc2)o1 | 156 |  |  |  | 52.7 | 
29 | N#C/N=C1/SCCN1C(=O)c1ccc(-c2ccc(F)cc2)o1 | 29.8 |  |  | 4.93 | 11.3 | 55.7
30 | N#C/N=C1/SCCN1C(=O)c1coc(-c2ccccc2F)n1 | 92.8 |  |  |  | 52.8 | 
31 | N#C/N=C1/SCCN1Cc1ccc(-c2c(F)cccc2F)o1 | 82.3 |  |  | 3.49 | 45.7 | 160
32 | N#C/N=C1/SCCN1Cc1ccc(-c2ccccc2)o1 | 199 |  |  |  | 162 | 
33 | N#C/N=C1/SCCN1Cc1ccc(-c2cccc(Cl)c2)o1 | 89.7 |  |  |  | 62.8 | 
34 | N#C/N=C1/SCCN1Cc1ccc(-c2cccc(F)c2)o1 | 89.5 |  |  |  | 59.7 | 
